Laboratory results as given in PubChem BioAssay AID489030 (Sanford-Burnham Center for Chemical Genomics, 2010).
Out of some 330,000 compounds screened, about 2,400 (0.73%) were called active. The entries come from a sample that favours actives as a whole. Values without a mark were called inactive. How the source made its calls: active means inhibition of at least 40% at 20 µM; inactive means the rest.

What follows are compounds tested against Apoptotic protease-activating factor 1 (Homo sapiens) (UniProt O14727) (assay: blockers of Apaf-1-driven caspase-3 activation – biochemical, DEVD-Rh110 fluorescence, uHTS, primary screen (AID 489030;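 further: plate controls were DMSO wells for no effect and DEVD-CHO caspase inhibitor wells for full effect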)). Details: reconstituted apoptosome caspase-3 activity, at 20 µM, stronger effect = higher value.
In short: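 Assay system – apoptosome proteins · Medium – Hepes buffer, pH 7.5 · Also added – cytochrome c with DEVD-Rh110 · Timing – 30 min compound preincubation, 50 min activation, room temperature · Detection – Rh110 fluorescence, excitation 480 nm, emission 540 nm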

Apoptotic protease-activating factor 1 (Homo sapiens), sequence (O14727 whole entry, looked up): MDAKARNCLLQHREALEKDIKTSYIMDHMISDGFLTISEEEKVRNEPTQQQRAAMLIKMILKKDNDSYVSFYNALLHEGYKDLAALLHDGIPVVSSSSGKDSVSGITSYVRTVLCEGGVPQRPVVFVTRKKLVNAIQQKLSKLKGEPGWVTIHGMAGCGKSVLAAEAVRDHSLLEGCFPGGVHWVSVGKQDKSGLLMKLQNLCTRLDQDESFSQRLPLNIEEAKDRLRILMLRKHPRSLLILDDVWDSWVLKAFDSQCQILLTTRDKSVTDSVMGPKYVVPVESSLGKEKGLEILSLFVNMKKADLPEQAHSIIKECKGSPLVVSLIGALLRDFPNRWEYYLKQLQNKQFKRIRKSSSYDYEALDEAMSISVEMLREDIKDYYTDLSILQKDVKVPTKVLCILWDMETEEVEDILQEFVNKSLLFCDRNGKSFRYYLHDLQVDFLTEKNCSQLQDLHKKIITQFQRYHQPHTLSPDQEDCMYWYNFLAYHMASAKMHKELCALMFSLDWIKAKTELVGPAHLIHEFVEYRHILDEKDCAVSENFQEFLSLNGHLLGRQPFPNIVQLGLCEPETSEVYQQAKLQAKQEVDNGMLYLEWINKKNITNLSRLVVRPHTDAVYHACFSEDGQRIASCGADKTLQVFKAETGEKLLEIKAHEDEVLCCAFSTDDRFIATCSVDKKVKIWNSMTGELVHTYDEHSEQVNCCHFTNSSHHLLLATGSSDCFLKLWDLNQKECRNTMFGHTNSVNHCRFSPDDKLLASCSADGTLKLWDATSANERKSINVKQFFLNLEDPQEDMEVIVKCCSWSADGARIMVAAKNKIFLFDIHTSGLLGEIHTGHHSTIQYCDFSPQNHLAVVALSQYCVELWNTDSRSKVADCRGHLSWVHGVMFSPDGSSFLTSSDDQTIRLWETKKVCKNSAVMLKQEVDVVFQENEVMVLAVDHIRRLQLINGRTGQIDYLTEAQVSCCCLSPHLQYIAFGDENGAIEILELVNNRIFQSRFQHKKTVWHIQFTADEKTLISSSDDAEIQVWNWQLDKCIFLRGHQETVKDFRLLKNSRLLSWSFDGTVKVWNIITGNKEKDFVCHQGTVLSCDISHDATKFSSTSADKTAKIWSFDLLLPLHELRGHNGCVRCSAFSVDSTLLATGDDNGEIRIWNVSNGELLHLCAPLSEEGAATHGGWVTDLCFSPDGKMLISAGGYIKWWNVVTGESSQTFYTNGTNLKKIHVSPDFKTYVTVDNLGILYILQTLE

| Structure (SMILES) | inhibition |
| --- | --- |
| CCOCCCNS(=O)(=O)Cc1ccccc1 | 5.85% |
| O=Cc1c(Cl)cccc1Cl | -4.79% |
| CC(=O)Nc1ccc(Nc2cc(C)nc(Nc3ccc(NC(C)=O)cc3)n2)cc1 | 46.2% (active) |
| CN(C(=O)CN1C(=O)CCSc2ccc(S(=O)(=O)N3CCCC3)cc21)c1ccccc1 | -2.73% |
| Cc1cccc(OCCNC(=O)CSc2ccc(C(F)(F)F)cc2[N+](=O)[O-])c1 | 15.2% |
| COc1ccc(NC(=O)c2cccc3c2C(=O)N(CC2CCCO2)C3)cc1OC (stereo not drawn) | 2.96% |
| CC1(C)CC(=O)C2=C(C1)NCN(CCCN1CCOCC1)C2 | 4.48% |
| Cc1nn(Cc2ccccc2)c2c1C(c1ccccc1)C(C#N)=C(N)O2 (stereo not drawn) | 7.58% |
| COc1ccc(NC(=O)CCNS(=O)(=O)c2ccc3c(c2)c(=O)n(C)c(=O)n3C)cc1OC | -6.12% |
| CC(=O)c1ccc(NC(=O)CSc2nc3ccccc3c(=O)n2CCCN2CCOCC2)cc1 | 2.62% |
| CCc1ccc(CNC(=O)C2CCN(c3nnc(C)c4c(C)n(-c5ccc(C)cc5)nc34)CC2)cc1 | 42.3% (active) |
| COc1cccc(C(=O)NCCS(=O)(=O)NCC2CCCO2)c1 (stereo not drawn) | -2.68% |
| COCCNc1nc(-n2nc(C)cc2C)nc2sc3c(c12)CCCC3 | 8.1% |
| N#CCc1c(C#N)c(N)nc(N2CCCC2)c1C#N | -2.29% |
| C#CCOCCOCCOCCNc1nc(N2CCN(C(=O)C([C@@H](C)CC)n3cc(C(N)COC(=O)C(F)(F)F)nn3)CC2)nc(N2CCN(C(=O)[C@H](CCCCN)n3cc(C(N)CC(C)C)nn3)CC2)n1 (stereo partly drawn) | 4.38% |
| CCc1cc(C(=O)OC)c(NC(=O)CC2Sc3ccc(C(F)(F)F)cc3NC2=O)s1 (stereo not drawn) | 22.8% |
| CCN1C(=S)N[C@@H](CCc2ccccc2)[C@H](C(=O)OC)[C@H]1C | -4.74% |
| Cc1nnc(Sc2nc3c(c(=O)[nH]c(=O)n3C)n2Cc2ccccc2)s1 | 21% |
| Cn1c(=O)c2c(nc(N3CCOCC3)n2CCNC2=NCCC2)n(C)c1=O | 9.61% |
| Clc1ccc(C2=CSC3=Nc4cccc5cccc(c45)N23)cc1 | 90% (active) |
| C#CCOCCOCCOCCNc1nc(N2CCN(C(=O)[C@H](CCCCN)n3cc([C@@H](N)C(C)CC)nn3)CC2)nc(N2CCN(C(=O)[C@H](Cc3ccc(O)cc3)n3cc([C@@H](N)C(C)CC)nn3)CC2)n1 (stereo partly drawn) | -9.37% |
| CCOc1ccc(C(=O)CCN2CCOCC2)cc1 | 2.64% |
| CCCCN(CCCC)CCC(O)c1cc2c(Cl)cc(Cl)cc2c2cc(C(F)(F)F)ccc12 (stereo not drawn) | 48.9% (active) |
| CN(C)c1ccc(/C=N/Nc2cc(N3CCOCC3)nc(N3CCOCC3)n2)cc1 | 1.31% |
| CC(C)Oc1ccc(Cc2n[nH]c(=S)n2Cc2ccccc2)cc1Cl | -15.3% |
| CN1CCN(c2ccccc2NC(=O)COc2ccc(C3CCCCC3)cc2)CC1 | 43.6% (active) |
| COC(=O)C[n+]1cccc2ccccc21 | -1.6% |
| CCC(=O)Nc1ccc2nn(-c3ccc(F)cc3)nc2c1 | 17.5% |
